Lipid droplet: hepatic lipid droplet formation modulation. 240,000 compounds, 0.4% hits. AML12 mouse hepatocytes, oleate lipid droplets, BODIPY imaging. inhibition, % at 6.5 µM;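 active = lipid droplet intensity inhibited by at least 50%, with more than 500 cells counted; inconclusive = wells with under 300 cells, treated as cytotoxic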
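Assay system: AML12 hepatocytes (mouse); Probe or stimulus: oleic acid at 100 µM to induce lipid droplet formation; Dosing: compound at 6.5 µM only; Schedule: compound with oleate, overnight; Detection: fluorescence imaging, 20x objective, two fields per well; Measure: % inhibition of lipid droplet signal.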
HCV core dimer: HCV core protein dimerization inhibition; TR-FRET GST/Flag-core106 dimerization, 1536-well; inhibition, % at 5 µM; 300,000 compounds, 0.33% hits;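 active = inhibition above the mean of all tested compounds plus 3 SD, set per screening campaign, cut at about 45% in these data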
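Test system: GST/Flag-tagged HCV core106 proteins; Medium: KF-containing HEPES buffer, pH 7.45, DTT, CHAPS, BSA; Times: compound-protein-antibody incubation 4 h at 22.5 °C; Detection: TR-FRET 671 and 617 nm emission; Benchmarks: wells lacking GST-core106 and wells with excess unlabelled core106.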
HCV NS3 hel inh: blocks Hepatitis C virus NS3 helicase unwinding; NS3 helicase DNA unwinding, Cy5 molecular beacon fluorescence; inhibition, % at 10.9 µM; 290,000 compounds, 0.56% hits; AID 1800;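 active = inhibition above the mean of all tested compounds plus 3 SD, set per campaign, cut at about 35% in these data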;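 note: 0% = DMSO wells and 100% = thioflavine S control wells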
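Test system: hepatitis C virus NS3 helicase domain fragment enzyme. Also added: annealed dual-labelled DNA beacon duplex, ATP-started. Timing: 60 min unwinding reaction at 25 °C after ATP addition. Technique: Cy5 fluorescence. Measure: % inhibition of unwinding.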
Tb MetRS inh: Trypanosoma brucei MetRS inhibition; inhibition, % at 11.9 µM; 360,000 compounds, 0.4% hits; purified T. brucei MetRS, ATP depletion, Kinase-Glo luminescence;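 active = inhibition above a per-plate cutoff of the control wells' mean inhibition plus 3 SD, cut at about 5.5% in these data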;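 note: 0% = DMSO wells median and 100% = median of wells with control inhibitor compound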
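Material: T. brucei methionyl-tRNA synthetase, purified; reagent: substrates ATP, L-methionine and bulk Escherichia coli tRNA; dosing: 11.9 µM single point; timing: 15 min plus 2 h at 25 °C; detection: luminescence of leftover ATP; evaluation: % inhibition; control set: DMSO-only wells as low control; replicates: singlicate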
Hep lipid conf: hepatic lipid droplet formation inhibition, confirmed; shares compounds with Lipid droplet; AML12 mouse hepatocytes, BODIPY lipid droplet imaging; droplets induced with 100 µM oleic acid; inhibition, % at 5.2 µM; 870 compounds, 65% hits;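 active = inhibition of lipid droplet metric at least 50%, with more than 300 cells in each of four replicates; inconclusive = wells under 300 cells, flagged as toxic or low count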;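 note: plate controls were DMSO with oleic acid for no effect and 5 µM Triacsin-C for full effect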
AML12 tox img: toxic to AML12 mouse hepatocytes in counter-screen. shares compounds with Lipid droplet. DAPI nuclear morphology cytotoxicity imaging; hits give high values; cells fed 100 µM oleate overnight. z-score at 5 µM. 870 compounds, 3% hits. AID 463200; in the data active = z-score above about 6.3;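 note: compound exposure lasted overnight at 37 °C before fixation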
AML12 tox conf: confirmation of cytotoxicity in AML12 mouse hepatocytes. shares compounds with Lipid droplet. AML12 mouse hepatocyte viability, ATP luminescence; cells loaded with 100 µM oleic acid. cytotoxicity, % at 50 µM. 530 tested, under 10 active. AID 463219;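 active = cytotoxicity above 50% in each of four replicates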;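 note: compound exposure lasted overnight at 37 °C before the ATP read; 0% = DMSO-treated cells and 100% = wells with no cells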
Numbers without * were called inactive; ? = inconclusive; · = no result given. An excerpt weighted towards active compounds, which were near 1.3% of everything screened.

SMILES | Lipid droplet | HCV core dimer | HCV NS3 hel inh | Tb MetRS inh | Hep lipid conf | AML12 tox img | AML12 tox conf
CCc1ccc(OCC(=O)N/N=C(\C)c2ccc(-n3ccnc3)cc2)cc1 | 55* | 1 | -3 | 1 | 90* | 0.11 | 52
CCC(c1nc2ccccc2[nH]1)n1c(-c2ccnc(Cl)c2)nc2ccccc21 (stereo not drawn) | · | · | · | 0 | · | · | ·
CCOc1ccc(CCN2C(=S)N([C@@H](CC(C)C)CN3CCCC3CN3C(=S)NC[C@@H]3Cc3ccc(O)cc3)C[C@@H]2Cc2ccc(O)cc2)cc1 (stereo partly drawn) | · | · | · | 0 | · | · | ·
COc1cccc(NC(=O)CN(C)C(=O)c2ccc(N3CCOCC3)c([N+](=O)[O-])c2)c1 | · | -7 | · | 0 | · | · | ·
CCC(C)C(=O)N1c2ccccc2C(=C2SC(C(=O)OC)=C(C(=O)OC)S2)C(=S)C1(C)C (stereo not drawn) | 67* | 18 | 8 | -1 | 112* | 0.24 | 6
CCN1C(=O)/C(=C/C=C2/Sc3ccc4ccccc4c3N2CCO)SC1=S | 77* | -14 | 6 | 0 | 19 | -0.31 | ·
Cc1ccc(-c2csc3ncn(CC(=O)NCC(c4ccco4)N4CCCC4)c(=O)c23)cc1 (stereo not drawn) | · | · | · | 0 | · | · | ·
CC(C)C[C@@H](CN)NC(=O)c1nc[nH]c1C(=O)N[C@@H](Cc1c[nH]c2ccccc12)C(=O)CNC[C@H](C)NC(=O)c1nc[nH]c1C(=O)N[C@@H](CC(=O)O)C(=O)O | · | · | · | 0 | · | · | ·
CCOc1ccc(NC(=O)CN(C)C(=O)c2ccc(C)c(S(=O)(=O)N3CCCCC3)c2)cc1OCC | 63* | · | -4 | 0 | 63* | 0.13 | 14
Cc1ccc(NC(=O)C2(C)CCN2C(=O)Cc2ccc(C(C)C)cc2)cc1 (stereo not drawn) | · | · | · | 0 | · | · | ·
Cn1cccc1CC(=O)NNC(=O)Nc1ccc(Cl)cc1 | -11 | 13 | 10 | 0 | · | · | ·
O=C(CCNC(=O)C1CCN(S(=O)(=O)c2ccccc2)CC1)NCCc1cccc(F)c1 | 54* | -1 | 19 | 0 | 27 | -0.15 | ·
O=c1[nH]c(=O)n(Cc2ccccc2)c2nc(-c3ccc(Oc4ccc(F)cc4)c([N+](=O)[O-])c3)n(CCO)c12 | 64* | 9 | -12 | 0 | 71* | 1.1 | 1
Cc1ccc([N+](=O)[O-])cc1NC(=O)C(C)Sc1nnc(C)n1CC1CCCO1 (stereo not drawn) | 60* | -15 | 0 | 0 | 18 | -0.28 | ·
CC(C)c1cc(C(=O)N2CCCC(CCC(=O)NCc3ccccc3F)C2)n(C)n1 (stereo not drawn) | 51* | 2 | 13 | 0 | -14 | 0.48 | ·
O=C(Cn1c(=O)cnc2ccccc21)Nc1cccc(S(=O)(=O)N2CCOCC2)c1 | · | · | · | 1 | · | · | ·
Cc1noc(C)c1C(=O)N(CC(=O)Nc1ccc(Cl)c(C(F)(F)F)c1)Cc1ccco1 | · | · | · | 1 | · | · | ·
COc1ccc(N2CCN(CC(=O)c3c[nH]c4ccccc34)CC2)cc1 | 8 | -17 | -9 | 4 | · | · | ·
CC(C)C[C@H]1C(=O)N2CCC[C@H]2[C@]2(O)O[C@](NC(=O)[C@@H]3C=C4c5cccc6[nH]c(Br)c(c56)CC4N(C)C3)(C(C)C)C(=O)N12 (stereo partly drawn) | 54* | 10 | -4 | -1 | 39 | -1.6 | 2
O=c1[nH]c(Cc2ccc(Cl)cc2)nc2ccccc12 | 10 | 4 | 6 | -1 | · | · | ·
Oc1ccc2ccccc2c1N=Nc1ccccc1F | 93* | -4 | -1 | 0 | 95* | 0.84 | ·
CC(C)c1ccccc1NC(=O)COC(=O)c1c2c(nc3ccccc13)CCN(Cc1ccccc1)C2 | 54* | 12 | -24 | -1 | 56 | -0.0035 | 16
Nc1nc2c(ncn2[C@@H]2O[C@H](CNC(=O)[C@H](N)Cc3ccccc3)[C@@H](O)[C@H]2O)c(=O)[nH]1 | · | · | · | 0 | · | · | ·
Cc1ccc(-n2nc3c(=O)n(C(C)C(=O)NCCc4cccs4)nc(C)c3c2C)cc1 (stereo not drawn) | 53* | -3 | 2 | 0 | 96* | -0.5 | 20
Cc1ccc(CNC(=O)c2ccc3nc4[nH]c5ccccc5c4nc3c2)cc1 | 55* | · | -4 | · | 91* | -0.28 | ·
SMILES | Lipid droplet | HCV core dimer | HCV NS3 hel inh | Tb MetRS inh | Hep lipid conf | AML12 tox img | AML12 tox conf
Cc1cccc(C)c1NC(=O)C1c2ccccc2OCC(=O)N1Cc1ccccc1 (stereo not drawn) | · | · | · | 0 | · | · | ·
N#Cc1ccc(-c2csc(NNC(=O)c3ccccc3)n2)cc1 | · | 6 | -8 | -1 | · | · | ·
Cc1c(Cl)cccc1N(CC(=O)NC(C)c1ccccc1)S(C)(=O)=O (stereo not drawn) | 58* | 11 | 2 | 0 | 47 | -0.75 | ·
CCC(=O)Nc1ccc(C(=O)NNC(=O)CCCCC(=O)NNC(=O)c2ccc(NC(=O)CC)cc2)cc1 | · | · | · | 0 | · | · | ·
CS(=O)(=O)N(CC(=O)Nc1ccc2c(c1)OCO2)Cc1ccccc1 | 54* | -2 | 8 | 0 | 69 | -0.96 | 7
O=C(CCC(=O)c1ccc(F)cc1)Nc1cccc(C(F)(F)F)c1 | 21 | -2 | -4 | 0 | · | · | ·
O=C(NC(=S)Nc1ccccn1)c1ccc(-c2ccccc2)cc1 | 94* | -7 | 2 | 0 | 16 | -0.62 | ·
CC1(C(=O)NS(=O)(=O)c2ccc(F)cc2F)CCN1C(=O)C1(c2ccc(Cl)cc2)CCC1 (stereo not drawn) | · | · | · | 0 | · | · | ·
O=C1Nc2ccccc2CN2C(=O)c3cc(Cl)ccc3NC(=O)C12 (stereo not drawn) | · | · | · | -1 | · | · | ·
CCOc1ccc(NC(=O)CCSc2nc3c(c(CC)c2C#N)C(=O)CC(C)(C)C3)cc1 | 55* | 8 | 5 | -1 | 86* | -0.055 | 2
C[C@@H]1CN([C@@H](C)CO)C(=O)c2cc(Br)cnc2O[C@H]1CN(C)C(=O)c1ccncc1 | · | · | · | 0 | · | · | ·
COC(=O)Cn1c(O)c(N=NC(=O)CNC(=O)COc2cccc(C)c2)c2ccccc21 | 68* | 2 | -33 | 0 | 25 | -1.1 | ·
N=c1c(C(=O)NCc2ccccc2)cc2c(=O)n3ccccc3nc2n1Cc1ccco1 | 8 | 24 | 2 | 0 | · | · | ·
CCOc1ccc(C(C)NC(=O)Cc2ccccc2)cc1OCC (stereo not drawn) | 53* | -2 | -1 | -1 | 73* | -1.4 | -1
COc1ccc(C(=O)N/N=C(\C)c2ccc3c(c2)C2C=CCC2C(c2ccccc2)N3)cc1 (stereo not drawn) | 4 | 67* | 14 | -1 | · | · | ·
CC(C)c1ccc(-n2nnnc2SCC(=O)NC2CC2)cc1 | · | · | · | 0 | · | · | ·
COc1ccccc1N1N=C(c2ccc([N+](=O)[O-])cc2)CC1c1ccccc1 (stereo not drawn) | 67* | 11 | -11 | 0 | 110* | -0.96 | 9
COc1ccc(C(=O)OCC(=O)NC(C)CCc2ccccc2)cc1OC (stereo not drawn) | 62* | 0 | -5 | 0 | 72* | -0.53 | 7
Cc1nc(Nc2ccccc2)sc1C(=O)c1ccc(F)cc1 | 0 | 2 | -5 | 0 | · | · | ·
O=C(c1ccco1)N1CCN(c2ncnc3scc(-c4ccc(Cl)cc4)c23)CC1 | · | · | · | 0 | · | · | ·
CCCOC(=O)c1ccc(NC(=O)CCOc2ccccc2)cc1 | 52* | 4 | -14 | 0 | 104* | -0.16 | 14

Source: PubChem
